SUMO1-SIM PPI = modulators of human SUMO1-mediated protein-protein interactions; actives 0.33% (n = 360,000); SUMO1 binding to a labelled peptide, TR-FRET, 1 h; inhibition, % at 20 µM; P63165; in the data active = inhibition above about 37%
Target sequence (P63165 whole entry, looked up): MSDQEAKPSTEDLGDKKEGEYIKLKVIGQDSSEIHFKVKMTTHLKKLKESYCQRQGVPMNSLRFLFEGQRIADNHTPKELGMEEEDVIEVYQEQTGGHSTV
Scp-1 inhibitor = blocks human Scp-1 phosphatase activity; Recombinant Scp1, phosphopeptide, malachite green phosphate absorbance; actives 0.88% (n = 340,000); inhibition, % at 20 µM; Q9GZU7; AID 493091;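 active = inhibition above about 50% at 20 µM, limit read from the data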
Target sequence (Q9GZU7 76-261 limits assumed): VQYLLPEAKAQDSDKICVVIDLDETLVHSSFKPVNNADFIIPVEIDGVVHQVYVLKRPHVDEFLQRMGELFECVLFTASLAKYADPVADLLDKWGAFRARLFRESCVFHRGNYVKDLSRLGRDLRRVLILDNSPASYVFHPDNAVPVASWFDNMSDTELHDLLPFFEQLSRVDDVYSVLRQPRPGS
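assay system = SCP-1 phosphatase catalytic domain, residues 76-261 | buffer or medium = 50 mM Tris acetate pH 5.5, 0.005% Tween-20, 10 mM MgCl2 | incubation = enzyme reaction 45 min at room temperature, colour 5 min, stabilisation 30 min | signal = Phosphate-binding colour reagent, absorbance read at 630 nm | measure = % inhibition at 20 µM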
DNMT1 block = inhibitors of human DNMT1. actives 0.83% (n = 360,000). DNMT1 molecular beacon, Hinp1I cleavage, fluorescence. inhibition (reported as % activation of signal), % at 10 µM. P26358; in the data active = inhibition above about 50%
GRK2 inh = blocks RNA aptamer binding to human GRK2. P25098. bead flow cytometry, FAM-aptamer displacement from GRK2. inhibition of aptamer binding, % at 10 µM. actives 0.59% (n = 330,000). AID 488847;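 active = inhibition of aptamer binding above 40%, roughly 3 SD of noise, on plates passing a quality check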;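 also: median bead fluorescence of bound FAM aptamer so fluorescent compounds give negative values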
STEP inh = blocks human striatal-enriched tyrosine phosphatase; P54829; recombinant STEP, OMFP fluorogenic substrate, fluorescence; inhibition, % at 20 µM; actives 0.25% (n = 360,000);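 active = inhibition at 20 µM, scaled per plate between control wells, above about 37%, limit read from the data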
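Test system: STEP tyrosine phosphatase / Reagent: OMFP at 25 µM / Doses: 20 µM, 1% DMSO / Read-out: percent inhibition scaled to no-enzyme and uninhibited-enzyme controls, plate-pattern corrected / Detection: FITC-channel fluorescence of OMFP product / Medium: Bis-Tris buffer pH 6.0, 2.5 mM DTT, 0.005% Tween 20 / Schedule: 20 min at room temperature, dark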
LMPTP inh = LMPTP (human) inhibition | actives 0.22% (n = 360,000) | P24666 | inhibition, % at 20 µM | recombinant LMPTP-A, OMFP fluorogenic substrate, fluorescence intensity | AID 651560;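 active = compounds that cut the enzyme signal by at least half of the control window in the single-dose screen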
Target sequence (P24666 whole entry, looked up): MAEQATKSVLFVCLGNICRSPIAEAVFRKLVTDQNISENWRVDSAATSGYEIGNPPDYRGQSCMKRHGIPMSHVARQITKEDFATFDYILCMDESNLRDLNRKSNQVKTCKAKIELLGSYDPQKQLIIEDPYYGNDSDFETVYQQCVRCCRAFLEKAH
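Test system – LMPTP-A phosphatase enzyme · Quantity – 0.625 nM LMPTP-A final · Reagent – OMFP substrate, 400 µM final · Dosing – one test concentration per compound, 20 µM, with 3% DMSO overall · Timing – 50 min enzyme reaction at room temperature, protected from light · Detection – fluorescence intensity · Controls – substrate-only low control, DMSO enzyme-plus-substrate high control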
Beacon interf DR = counter-screen for DNMT1 inhibitors: spectral interference, dose response; shares compounds with DNMT1 block; molecular beacon fluorescence; IC50, µM; 200 tested, under 10 active; AID 602382; call rule not given here
DNMT1 inh conf = confirmation of human DNMT1 inhibitors | DNMT1 molecular beacon HinP1I cleavage, fluorescence | inhibition, % at 10 µM | AID 602385 | shares compounds with DNMT1 block | actives 8% (n = 2,300);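 active = average inhibition of at least 30% in the single-concentration confirmation test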
DNMT1 interf = shows spectral interference in the DNMT1 beacon assay; shares compounds with DNMT1 block; DNMT1 molecular beacon spectral interference counterscreen, fluorescence 485/520; activation (fluorescence interference), % at 10 µM; actives 1% (n = 2,300); AID 602387;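 active = activation of at least 30% at 10 µM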;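 also: DNMT1 catalytic domain with a HinP1I cleavage step and a FAM/dabcyl DNA beacon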
Hits are given with their value; . = inactive; / = no result shown. In the library only some 2.2% were active in any assay of this set; here they are far more common.

SMILES	SUMO1-SIM PPI	Scp-1 inhibitor	DNMT1 block	GRK2 inh	STEP inh	LMPTP inh	DNMT1 inh conf	DNMT1 interf	others
N#Cc1c(NC(=O)CSc2ncnc3sccc23)oc(-c2ccco2)c1-c1ccco1	.	.	92	.	.	.	.	.
CCC(C)[C@H](NC(=O)[C@H](Cc1ccccc1)n1c(=O)[nH]c2ccccc2c1=O)C(=O)NCC1CCC(C(=O)O)CC1 (stereo partly drawn)	.	.	.	.	.	.	/	/
CCOc1ncccc1C(=O)OCC(=O)Nc1ccc2c(c1)OCO2	.	.	.	.	.	.	/	/
Cc1noc(C)c1NC(=O)Nc1cccc2c1O[C@H](CN(C)S(C)(=O)=O)[C@@H](C)CN([C@H](C)CO)C2=O	.	.	.	.	.	.	/	/
O=C(COC(=O)/C=C/c1ccc(Br)o1)Nc1ccc2[nH]c(=O)[nH]c2c1	104	/	82	.	.	.	.	.
O=C(OCc1ccccc1)c1c(-c2ccccc2)oc2c1C(OCCO)CCC2 (stereo not drawn)	.	/	/	/	/	.	/	/
Cc1nnc2sc(SCc3ccc(Br)cc3)nn2c1=O	.	.	.	.	.	.	/	/
NC(=O)CC[C@H](NC(=O)c1ccc(F)cc1)C(=O)OCC(=O)Nc1c(F)c(F)c(F)c(F)c1F	.	.	.	.	.	.	/	/
C#CCOCCOCCOCCNc1nc(N2CCOCC2)nc(N2CCN(C(=O)CCCCCCCCCCNC(=O)[C@@H]([C@H](C)O)n3cc(C)nn3)CC2)n1	.	.	.	.	.	.	/	/
CC1(C(=O)NS(=O)(=O)C2CC2)CCCN(C(=O)Cc2ccc(F)cc2)C1 (stereo not drawn)	.	/	.	/	.	.	/	/
O=C(NCCc1ccccn1)c1c(-c2ccccc2)sc2ccccc12	.	.	.	.	.	.	/	/
FC(F)(F)c1cnc(C(c2ccccn2)c2ncn[nH]2)c(Cl)c1 (stereo not drawn)	.	.	.	.	.	.	/	/
CCOC(=O)n1c2ccccc2c(=O)n1CCO	.	/	.	/	.	.	/	/
CCN(C(=O)COC(=O)CCOc1ccc(C(C)(C)C)cc1)c1c(N)n(Cc2ccccc2)c(=O)[nH]c1=O	.	.	63	/	.	.	.	.
CC1=NN(c2ccccc2)C(=O)C1/C=C1\NC(=S)NC1=O (stereo not drawn)	.	.	90.5	.	.	.	37.6	.	Beacon interf DR=.
Cc1cc(C)n(-c2nc(Nc3ccccc3)nc(-n3nc(C)cc3C)n2)n1	.	.	64	.	.	.	.	.
COc1cc(OC)cc(C(=O)NC(C(=O)OCn2nnc3ccccc3c2=O)C(C)C)c1 (stereo not drawn)	.	.	87	.	.	.	.	.
CC(C)(C)Cc1c(-c2ccc(C#N)cc2)nc2ccc(Cl)cn12	.	/	.	/	.	.	/	/
O=C1CC(N(Cc2ccc3c(c2)OCO3)C(=O)Nc2ccc(F)cc2)C(=O)N1c1ccccc1 (stereo not drawn)	.	.	.	.	.	.	/	/
Clc1ccc(CNc2ccc3nnc(-c4ccccc4)n3n2)cc1	.	.	66	.	.	.	.	.
CCc1ccc(-c2nc(NC(=O)c3ccc(OCC(=O)Nc4ccc(F)cc4)c(OC)c3)sc2C)cc1	.	.	61	.	.	.	.	.
Cc1ccnc(NC(=O)CCC(=O)N(CC(=O)NCc2ccc(F)cc2)c2ccc(F)cc2)c1	.	.	73	.	.	.	.	.
Nc1sccc1C(=O)NC1CC1	.	/	/	/	/	.	/	/
CC(C)[C@H](NC(=O)[C@H](Cc1ccccc1)n1c(=O)[nH]c2ccccc2c1=O)C(=O)N1CCC[C@@H]1C(=O)O	.	.	82	.	.	.	.	.
CC1(C(=O)NS(=O)(=O)C2CC2)CCCN(C(=O)c2c(F)cccc2F)C1 (stereo not drawn)	.	/	.	/	.	.	/	/
CCC(Sc1nc(C)cc(C)n1)C(=O)Nc1nccs1 (stereo not drawn)	.	.	.	.	.	.	/	/
Cc1ccc(/C=c2/sc3nnc(-c4ccccc4Cl)n3c2=O)o1	.	.	.	.	.	.	/	/

High-throughput results as filed in PubChem BioAssay.
